Tn7 DDE FP – DD(E)-Tn7 binding inhibition, primary FP screen; AID 720508; FP displacement of FITC-Tn7 peptide from fibrin DD(E); 0% = median of compound wells per plate; inhibition, % at 8.3 µM; hit rate 0.13% among 370,000;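 active = inhibition above the mean of compounds falling within the control limits plus 3 SD of them, cut at about 14% in these data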;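 note: 0% = plate median of compound wells and 100% = 10 µM Aha-Tn7 peptide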
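Test system: human clot-derived fibrin DD(E) complex / Quantity: 2 µM final DD(E) protein / Incubation: 10 min plus 3 h, room temperature / Measured by: fluorescence polarization / Benchmarks: high control of 10 µM Aha-Tn7 peptide / Replicates: singlicate testing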
PKA-R1A act – activators of PKA-R1A complex; P00514+P68181; PKA-R1A dissociation, Cy5-IP20 fluorescence polarization; scaled: DMSO 0%, 113 µM cGMP 100%; activation, % at 11.4 µM; hit rate 0.083% among 340,000;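 active = percent activation above the mean of all tested compounds plus 3 SD, cut at about 19% in these data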;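 note: higher means more PKAc released from R1A so a rise in polarization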
Tn6 DDE FP – disrupts Tn6 cyclic peptide binding to fibrin D-Dimer-E complex; AID 720509; Fibrin DD(E) TRITC-Tn6 fluorescence polarization displacement; inhibition, % at 8.3 µM; hit rate 0.21% among 370,000; P02675;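 active = inhibition above a per-campaign cutoff: mean of compounds within control limits plus 3 SD, cut at about 15% in these data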;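 note: 0% = median of all compound wells on the plate and 100% = blocking peptide control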
PKA-R2B act – activators of human PKA-R2B complex; hit rate 0.079% among 340,000; AID 504700; P22694+P31323; PKA-R2B holoenzyme dissociation, Cy5-IP20 fluorescence polarization; R2B truncated from residue 108, S112A mutant; 0% DMSO only, 100% 113 µM cGMP; activation, % at 11.4 µM;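 active = activation above a cutoff set at the mean over all compounds plus 3 SD, cut at about 18% in these data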;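 note: higher means more holoenzyme dissociation and a rise in polarization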
Neddyl block – inhibitors of human cullin neddylation; TR-FRET cullin neddylation, biochemical; inhibition, % at 25 µM; hit rate 0.58% among 360,000; P61081+Q13564; in the data active = inhibition above about 36%
Target sequence (P61081 whole entry, looked up): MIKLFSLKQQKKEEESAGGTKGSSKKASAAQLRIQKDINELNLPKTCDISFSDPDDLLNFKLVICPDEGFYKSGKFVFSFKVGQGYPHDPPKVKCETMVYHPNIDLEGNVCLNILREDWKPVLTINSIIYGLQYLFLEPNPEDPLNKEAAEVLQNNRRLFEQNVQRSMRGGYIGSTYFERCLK
Target sequence (Q13564 whole entry, looked up): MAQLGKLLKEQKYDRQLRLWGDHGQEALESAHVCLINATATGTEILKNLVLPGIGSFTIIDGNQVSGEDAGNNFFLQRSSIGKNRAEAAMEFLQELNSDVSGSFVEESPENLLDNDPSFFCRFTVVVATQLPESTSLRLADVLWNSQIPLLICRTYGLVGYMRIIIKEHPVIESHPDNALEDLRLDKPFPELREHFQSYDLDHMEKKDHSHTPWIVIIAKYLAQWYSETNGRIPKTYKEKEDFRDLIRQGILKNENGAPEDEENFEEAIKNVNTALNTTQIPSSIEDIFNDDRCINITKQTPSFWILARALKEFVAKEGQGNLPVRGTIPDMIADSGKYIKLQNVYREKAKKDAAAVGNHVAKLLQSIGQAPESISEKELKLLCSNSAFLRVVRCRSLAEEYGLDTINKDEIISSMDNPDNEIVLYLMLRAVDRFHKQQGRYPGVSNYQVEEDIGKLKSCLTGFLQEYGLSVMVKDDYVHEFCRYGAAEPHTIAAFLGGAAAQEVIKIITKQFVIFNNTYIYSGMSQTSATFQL
R2B FP artifact – FP assay interference, PKA-R2B counter-screen. FP artifact counterscreen, fluorescence polarization. AID 504796. shares compounds with PKA-R2B act. activation, % at 11.4 µM. hit rate 6% among 270; in the data active = activation above about 20%;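 note: Cy5 labelled IP20 peptide probe with compound but no PKA protein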
PKA-R2B confirm – PKA-R2B complex activation, confirmation | hit rate 9% among 270 | fluorescence polarization | shares compounds with PKA-R2B act | AID 504797 | activation, % at 11.4 µM; in the data active = activation above about 19%
R1A FP artifact – fluorescence polarization artifact in PKA-R1A activator counter-screen | activation, % at 11.4 µM | hit rate 7% among 280 | shares compounds with PKA-R1A act | Cy5-IP20 peptide alone, fluorescence polarization artifact counterscreen;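 active = mean activation over triplicate runs exceeds the adjusted cutoff derived for the parent primary screen, cut at about 19% in these data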;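 note: no PKA protein present so any polarization rise reflects compound interference; 0% = tracer peptide mix alone and 100% = mix with added PKA catalytic subunit; higher means stronger polarization artifact and likely false positive in parent screen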
PKA-R1A act conf – PKA-R1A complex activation, confirmation | shares compounds with PKA-R1A act | Cy5-IP20 fluorescence polarization, PKA-R1A holoenzyme dissociation | hit rate 9% among 280 | activation, % at 11.4 µM;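 active = mean activation over replicate wells exceeds the adjusted hit threshold taken from the earlier primary screen, cut at about 20% in these data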;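 note: 0% = holoenzyme mix with DMSO only and 100% = cGMP-activated control wells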
Neddyl conf – cullin neddylation inhibition, confirmation. shares compounds with Neddyl block. TR-FRET cullin neddylation biochemical assay. calls only at 25 µM. hit rate 13% among 1,800. AID 652217; in the data active = inhibition above about 40%;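 note: neddylation substrate is the cullin 1 ring ligase complex with SKP2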
Numbers without * were called inactive; i = inactive; nt = no result shown; + = active, no number. This is a sample that favours compounds with a hit; in the whole collection about 1% have one here.

SMILES | Tn7 DDE FP | PKA-R1A act | Tn6 DDE FP | PKA-R2B act | Neddyl block | others
COc1cc2c(cc1OC)-c1c(OC)c(OC)cc3c1[C@H](C2)N(C)CC3 | -4 | 0 | -1 | -1 | -7
Cc1ccc(-c2cc(-c3ccccc3)cc(-c3ccccc3)[n+]2-c2ccc(C(=O)O)cc2)cc1 | -2 | -4 | 6 | -7 | 34* | Neddyl conf=+
COc1ccc([C@@H]2C[C@H]3[C@@H](CN2)CON3C)cc1 | -3 | nt | -9 | nt | nt
CCOC(=O)CC[C@@H]1CC[C@]2(CCCN(Cc3cccnc3)C2)O1 | -3 | nt | -4 | nt | nt
CCCCC(=O)N/N=C/c1c(O)n(CCc2ccccc2)c(=O)[nH]c1=O | -7 | nt | 0 | nt | 45* | Neddyl conf=i
COC(=O)C1=C(c2c(C)noc2C)C[C@@H]2CC[C@H]1N2C(=O)N1CCCC1 | -2 | 20* | -9 | -7 | -7 | R1A FP artifact=3;PKA-R1A act conf=3
Cc1ccccc1-n1c(O)c(/C=N/Nc2nc3c(c(=O)n(C)c(=O)n3C)n2C)c(=O)[nH]c1=S | -1 | -2 | 3 | 8 | 5
CNC(=S)N1CCN(CCN=Cc2c(O)n(-c3ccc(C)cc3)c(=S)[nH]c2=O)CC1 | 4 | 3 | 1 | -5 | 3
O=c1[nH]c2ccccc2n1C1CCN(C(c2cc3ccccc3o2)c2nnnn2-c2ccc3c(c2)OCCO3)CC1 (stereo unspecified) | 15* | nt | -6 | nt | -22
CC(C)C[C@H]1N=C(c2ccccc2)c2ccccc2N(CC(=O)NC(C)(C)C)C1=O | 2 | nt | 5 | nt | nt
Cn1c(=O)c2c(nc(N/N=C/c3c(O)n(C4CCCCC4)c(=S)[nH]c3=O)n2C)n(C)c1=O | 2 | -4 | 3 | 0 | 42*
O=C(O)c1ccc(-[n+]2c(-c3ccccc3)cc(-c3ccccc3)cc2-c2ccccc2)cc1 | -2 | -3 | -1 | -6 | -14
NC(N)=N/N=C/c1ccc(N2CCOCC2)cc1 | 1 | -1 | 1 | -3 | 54* | Neddyl conf=i
C#CCNc1ccncc1S(=O)(=O)NC(=O)NC(C)C | 1 | 10 | -1 | 20* | 5 | R2B FP artifact=2;PKA-R2B confirm=2
CC(NC(=O)OC1CC2CCC1(C)C2(C)C)P(=O)(Oc1ccccc1)Oc1ccccc1 (stereo unspecified) | 2 | nt | 6 | nt | nt
CC1(O)CCC2C3CCC4=CC(=O)CCC4=C3C=CC21C (stereo unspecified) | 2 | 2 | -3 | -9 | 40* | Neddyl conf=i
O=C(NCCN1CCC2(CC1)C(=O)NCN2c1ccccc1)c1ccc2ccccc2c1 | 2 | nt | 5 | nt | nt
COC(=O)CC1(CC(=O)OC)C(=O)N(c2ccccc2)C(=O)N(c2ccccc2)C1=O | -10 | -5 | -1 | -3 | 0
O=c1[nH]c2ccccc2n1C1CCN(C(c2cccc3ccccc23)c2nnnn2-c2ccc3c(c2)OCCO3)CC1 (stereo unspecified) | -6 | nt | -3 | nt | -2
Cc1ccc2c(c1)C1CN(C)CCC1N2C(=O)Nc1cccc(C(F)(F)F)c1 (stereo unspecified) | -1 | 4 | 5 | -6 | -9
Cc1ccc(-c2cc(-c3ccc(C)cc3)[n+](-c3ccc(C(=O)O)cc3)c(-c3ccc(C)cc3)c2)cc1 | 9 | -3 | 3 | 4 | 36*
O=C1CC=C2C3CC4N(CCC45c4cc(O)c(O)cc4N1C25)CC3=CCBr (stereo unspecified) | -3 | 4 | -9 | -3 | 49*
CCOC(=O)c1ccccc1NC(=O)c1c(O)[nH]c(=S)[nH]c1=O | -2 | 19* | -9 | 1 | -1 | R1A FP artifact=1;PKA-R1A act conf=1
COC1C(O)C(C)OC(OC2C(Oc3cccc4c(O)c5c(=O)oc6ccc(C)c7c(=O)oc(c34)c5c67)OC(C)C(O)C2O)C1O (stereo unspecified) | -6 | -1 | 3 | 3 | 40*
COc1cc2c(cc1O)CC1c3c(cc(O)c(OC)c3-2)CCN1C (stereo unspecified) | -4 | 2 | -8 | -5 | 43*
SMILES | Tn7 DDE FP | PKA-R1A act | Tn6 DDE FP | PKA-R2B act | Neddyl block | others
CCCC(=O)N1c2ccc(Cl)cc2C(c2ccccc2)=NCC1C(=O)NC(C)(C)C (stereo unspecified) | -2 | nt | 5 | nt | nt
Cc1ccc(-n2nc(C)cc2NC(=O)COc2cc(C)cc3oc(=O)c4c(c23)CCC4)cc1 | -5 | 0 | 6 | -9 | 43* | Neddyl conf=i
Cc1ccc2c(C)c3ccc4ccccc4c3c[n+]2c1 | 3 | 7 | -1 | -1 | 64*
Cc1cc(N2CCNC[C@H]2C)ccc1N1CC[C@H](O)C1 | 0 | nt | 7 | nt | nt
C=C1C(=O)C(C)=C2C(=O)N3Cc4[nH]c5ccccc5c4CC3(C(=O)OC)C12 (stereo unspecified) | 1 | nt | 8 | nt | nt
O=C(CN1C(=O)[C@@H](Cc2ccc(O)cc2)N=C(c2ccccc2)c2ccccc21)NC1CCCCC1 | 8 | nt | -2 | nt | nt
CCCCCCC(=O)N/N=C/c1c(O)n(CCCC)c(=S)[nH]c1=O | 2 | -6 | 1 | -6 | 50* | Neddyl conf=i
CCCCn1c(O)c(/C=N/NC(=O)c2ccncc2)c(=O)[nH]c1=S | 5 | -1 | -2 | -3 | 40*
CC(=O)C1=C(C)OC2=C(C(=O)CCC2)[C@@]12C(=O)N(C)c1ccccc12 | -4 | nt | 2 | nt | nt
C=C(C=O)CC1CC(O)[C@]2(C)OC3CC4OC5C[C@]6(C)O[C@]7(C)CCC8OC9C[C@]%10(C)OC%11C(C)=CC(=O)OC%11CC%10OC9C[C@@H](C)C8OC7CC6O[C@]5(C)C/C=C\C4OC3CC2O1 (stereo partly specified) | 7 | nt | 4 | nt | nt
CCCC/C(C)=C/[C@@H](NP(=O)(c1ccccc1)c1ccccc1)c1ccccc1 | 14* | -7 | 5 | -3 | -15
